Assay results published in ChEMBL document CHEMBL2417469, “Synthesis of novel analogs of 2-pyrazoline obtained from [(7-chloroquinolin-4-yl)amino]chalcones and hydrazine as potential antitumor and antimalarial agents” (Eur J Med Chem, 2013).

Key:
Type in all cases: functional
[1] = test system: RPMI-8226; test: Cytotoxicity against human RPMI8226 cells after 48 hrs by SRB assay; conditions: RPMI-8226, 48 h
Summary of the method: (§1)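 NCI 60-cell-line screen. Cells preincubated 24 h at 37 °C, 5% CO2; time-zero plates TCA-fixed. Compounds dissolved in DMSO and tested at five concentrations (100, 10, 1.0, 0.1, 0.01 µM) for 48 h continuous exposure. Adherent cells fixed with cold TCA (10% final), then SRB stained; absorbance at 515 nm. GI50, TGI and LC50 calculated from growth relative to time-zero and untreated controls.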

[2] = test system: MDA-MB-231; test: Cytotoxicity against human MDA-MB-231 cells after 48 hrs by SRB assay; conditions: MDA-MB-231, 48 h; summary of the method: as §1
[3] = test system: HOP-92; test: Cytotoxicity against human HOP92 cells after 48 hrs by SRB assay; conditions: HOP-92, 48 h; summary of the method: as §1
[4] = test system: SNB-19; test: Cytotoxicity against human SNB19 cells after 48 hrs by SRB assay; conditions: SNB-19, 48 h
Summary of the method: (§2)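 NCI 60-cell screen. Cells grew 24 h (37 °C, 5% CO2) before compound was added. Compounds were in DMSO and diluted in medium with gentamicin, then tested at five levels (100, 10, 1.0, 0.1, 0.01 µM) with 48 h continuous exposure. Adherent cells were fixed with TCA (10% final) and stained with 0.4% SRB, absorbance read at 515 nm. A time-zero plate was included. LC50 is the concentration giving 50% loss of protein relative to time zero.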

[5] = test system: MDA-MB-435; test: Cytotoxicity against human MDA-MB-435 cells after 48 hrs by SRB assay; conditions: MDA-MB-435, 48 h; summary of the method: as §1
[6] = test system: SK-MEL-2; test: Cytotoxicity against human SK-MEL-2 cells after 48 hrs by SRB assay; conditions: SK-MEL-2, 48 h; summary of the method: as §1
[7] = test system: OVCAR-4; test: Cytotoxicity against human OVCAR4 cells after 48 hrs by SRB assay; conditions: OVCAR-4, 48 h; summary of the method: as §1
[8] = test system: Plasmodium falciparum; test: Antimalarial activity against Plasmodium falciparum NF54 infected in human serum at 20 ug/ml after 48 hrs by fluorometric method
Summary of the method: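 Asynchronous P. falciparum NF54 at 1.5–2% parasitemia, 5% hematocrit in RPMI with 10% human serum, exposed 48 h at 37 °C under 90% N2/5% CO2/5% O2 at the stated concentration; parasite DNA stained with ethidium bromide after proteinase K lysis; viability % = (Flu treated − medium)/(Flu untreated − medium) ×100; triplicate.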

[9] = test system: SF-539; test: Cytotoxicity against human SF539 cells after 48 hrs by SRB assay; conditions: SF-539, 48 h; summary of the method: as §1
[10] = test system: T47D; test: Cytotoxicity against human T47D cells after 48 hrs by SRB assay; summary of the method: as §2
[11] = test system: NCI-H23; test: Cytotoxicity against human NCI-H23 cells after 48 hrs by SRB assay; conditions: NCI-H23, 48 h; summary of the method: as §1
[12] = Cytotoxicity against human EKVX cells after 48 hrs by SRB assay; summary of the method: as §1
[13] = test system: RXF 393; test: Cytotoxicity against human RXF393 cells after 48 hrs by SRB assay; conditions: RXF 393, 48 h; summary of the method: as §1
[14] = test system: SF-268; test: Cytotoxicity against human SF268 cells after 48 hrs by SRB assay; conditions: SF-268, 48 h; summary of the method: as §1
[15] = test system: NCI-H522; test: Cytotoxicity against human NCI-H522 cells after 48 hrs by SRB assay; conditions: NCI-H522, 48 h; summary of the method: as §1
[16] = test system: UO-31; test: Cytotoxicity against human UO31 cells after 48 hrs by SRB assay; conditions: UO-31, 48 h; summary of the method: as §2
[17] = test system: DU-145; test: Cytotoxicity against human DU145 cells after 48 hrs by SRB assay; conditions: DU-145, 48 h; summary of the method: as §1
[18] = test system: SNB-75; test: Cytotoxicity against human SNB75 cells after 48 hrs by SRB assay; conditions: SNB-75, 48 h; summary of the method: as §2
[19] = test system: HOP-62; test: Cytotoxicity against human HOP62 cells after 48 hrs by SRB assay; conditions: HOP-62, 48 h; summary of the method: as §1
[20] = test system: OVCAR-3; test: Cytotoxicity against human OVCAR3 cells after 48 hrs by SRB assay; conditions: OVCAR-3, 48 h; summary of the method: as §1
[21] = test system: NCI-H226; test: Cytotoxicity against human NCI-H226 cells after 48 hrs by SRB assay; conditions: NCI-H226, 48 h; summary of the method: as §1
[22] = test system: CCRF-CEM; test: Cytotoxicity against human CCRF-CEM cells after 48 hrs by SRB assay; summary of the method: as §1
[23] = test system: HL-60(TB); test: Cytotoxicity against human HL-60(TB) cells after 48 hrs by SRB assay; conditions: HL-60, 48 h; summary of the method: as §1
[24] = test system: Hs-578T; test: Cytotoxicity against human Hs578T cells after 48 hrs by SRB assay; summary of the method: as §1
[25] = test system: SN12C; test: Cytotoxicity against human SN12C cells after 48 hrs by SRB assay; summary of the method: as §1
[26] = test system: ACHN; test: Cytotoxicity against human ACHN cells after 48 hrs by SRB assay; summary of the method: as §1
[27] = test system: UACC-62; test: Cytotoxicity against human UACC62 cells after 48 hrs by SRB assay; conditions: UACC-62, 48 h; summary of the method: as §2
[28] = test system: UACC-257; test: Cytotoxicity against human UACC257 cells after 48 hrs by SRB assay; conditions: UACC-257, 48 h; summary of the method: as §2
[29] = test system: MCF7; test: Cytotoxicity against human MCF7 cells after 48 hrs by SRB assay; conditions: MCF7, 48 h; summary of the method: as §1
[30] = test system: SW-620; test: Cytotoxicity against human SW620 cells after 48 hrs by SRB assay; conditions: SW-620, 48 h; summary of the method: as §2
[31] = test system: OVCAR-5; test: Cytotoxicity against human OVCAR5 cells after 48 hrs by SRB assay; conditions: OVCAR-5, 48 h; summary of the method: as §1
[32] = test system: A549; test: Cytotoxicity against human A549/ATCC cells after 48 hrs by SRB assay; conditions: A549, 48 h; summary of the method: as §1
[33] = test system: NCI-H460; test: Cytotoxicity against human NCI-H460 cells after 48 hrs by SRB assay; conditions: NCI-H460, 48 h; summary of the method: as §1
[34] = test system: HCC 2998; test: Cytotoxicity against human HCC2998 cells after 48 hrs by SRB assay; conditions: HCC 2998, 48 h; summary of the method: as §1
[35] = read-out: LC50 (the source's name)

O=CN1N=C(c2cccc(Nc3ccnc4cc(Cl)ccc34)c2)CC1c1ccc(Cl)cc1 (stereo unspecified)
GI50 [1]: 2450 nM | LC50 (concentration killing 50% of cells) [1]: > 100 µM | GI50 [2]: 2120 nM | LC50 (concentration killing 50% of cells present at time zero) [2]: > 100 µM | GI50 [3]: 650 nM | LC50 (concentration killing 50% of cells) [3]: > 100 µM | GI50 [4]: 3.48 µM | LC50 [4]: > 100 µM | GI50 [5]: 290 nM | LC50 [5]: > 100 µM | GI50 [6]: 2050 nM | LC50 [6]: > 100 µM | GI50 [7]: 4.13 µM | LC50 [7]: > 100 µM | inhibition at 20 µg/mL [8]: 7% | GI50 [9]: 3.78 µM | CC50 [9, 35]: > 100 µM | GI50 [10]: 2630 nM | LC50 (concentration giving 50% cell kill relative to time zero) [10]: > 100 µM | GI50 [11]: 2480 nM | CC50 [11, 35]: > 100 µM | GI50 [12]: > 100 µM | LC50 [12]: > 100 µM | GI50 [13]: 3.08 µM | LC50 (concentration killing 50% of cells) [13]: > 100 µM | GI50 [14]: 4.37 µM | LC50 [14]: > 100 µM | GI50 [15]: 800 nM | CC50 [15, 35]: > 100 µM | GI50 [16]: 880 nM | LC50 [16]: > 100 µM | GI50 [17]: 4.17 µM | LC50 (concentration killing 50% of cells) [17]: > 100 µM | GI50 [18]: 1580 nM | LC50 (50% net cell kill) [18]: > 100 µM | GI50 [19]: 1910 nM | LC50 (50% lethal concentration) [19]: > 100 µM | GI50 [20]: 1200 nM | LC50 [20]: > 100 µM | GI50 [21]: > 100 µM | LC50 (50% lethal concentration) [21]: > 100 µM | GI50 [22]: 2340 nM | LC50 (concentration killing 50% of cells relative to time zero) [22]: > 100 µM | GI50 [23]: 1100 nM | CC50 [23, 35]: 40.2 µM | GI50 [24]: 1970 nM | LC50 (50% net cell kill) [24]: > 100 µM | GI50 [25]: 3.86 µM | LC50 (50% net cell kill relative to time zero) [25]: > 100 µM | GI50 [26]: 5.18 µM | CC50 [26, 35]: > 100 µM | GI50 [27]: 1630 nM | CC50 [27, 35]: > 100 µM | LC50 [28]: > 100 µM | GI50 [29]: 810 nM | CC50 [29, 35]: > 100 µM | GI50 [30]: 560 nM | LC50 [30]: > 100 µM | GI50 [31]: > 100 µM | LC50 [31]: > 100 µM | GI50 [32]: 940 nM | CC50 [32, 35]: > 100 µM | GI50 [33]: 790 nM | LC50 [33]: > 100 µM | GI50 [34]: 3.36 µM | LC50 [34]: > 100 µM
